Assay results from ChEMBL document CHEMBL6096655, “Discovery of a novel, selective CK2 inhibitor class with an unusual basic scaffold” (Eur J Med Chem, 2025).

Columns and labels:
786-0 [1] = experiment: Antiproliferative activity against human 786-0 cells assessed as inhibition of cell growth measured after 3 to 4 days by MTT assay; type: functional; conditions: time 3-4 day
Procedure, shortened: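 786-O or U937 cells grown in RPMI with 2 mM L-glutamine, 1% pen/strep and 10% FCS. Cells were seeded at 5000 per well and left overnight, then switched to 1% FCS medium containing compound or DMSO (max. 0.2% final). Growth ran 3–4 days at 37 °C in 5% CO₂ without medium change, followed by MTT read-out. GI50 is the mean ± SD of at least two independent experiments.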

[2] = Antiproliferative activity against HEK293 cells assessed as inhibition of cell growth measured after 3 to 4 days by MTT assay; type: toxicity, cell-based; conditions: human, time 3-4 day
Procedure, shortened: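 HEK293 cells grown in DMEM with 2 mM L-glutamine, 1% pen/strep and 10% FCS. Cells were seeded at 5000 per well, left overnight, then given medium with 1% FCS plus compound or DMSO (max. 0.2% final). They were grown 3–4 days at 37 °C in 5% CO₂ with no medium change, and growth was read by MTT.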

786-0 [3] = experiment: Induction of cell death in human 786-0 cells assessed as cell viability measured after 11 hrs by CellCyteX live-cell microscopy analysis; type: functional, cell-based; conditions: dose 10-20 µM
Procedure, shortened: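 786-O cells seeded at 3×10³ per well and grown 24 h. Compound was then added in culture medium containing 125 nM Cytotox Green, at 0.2% (v/v) final DMSO, and kept at 37 °C in 5% CO₂. Green fluorescence images of dead cells were taken every 3 h by live-cell microscopy and normalized to the DMSO control. Results are representative of three independent measurements.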

Homo sapiens = organism: Homo sapiens; experiment: Inhibition of human recombinant GST tagged CDK1/cyclin B expressed in insect cells at 2 uM by Eurofins kinase assay relative to control
[4] = target: Dual specificity protein kinase CLK4 (Homo sapiens) (UniProt Q9HAZ1); experiment: Inhibition of human recombinant CLK4 at 2 uM by Eurofins kinase assay relative to control
[5] = target: Casein kinase I isoform gamma-1 (Homo sapiens) (UniProt Q9HCP0); experiment: Inhibition of human recombinant GST tagged CSNK1G1 expressed in insect cells at 2 uM by Eurofins kinase assay relative to control
Sequence of Casein kinase I isoform gamma-1 (Homo sapiens) (Q9HCP0 whole entry, looked up, canonical isoform): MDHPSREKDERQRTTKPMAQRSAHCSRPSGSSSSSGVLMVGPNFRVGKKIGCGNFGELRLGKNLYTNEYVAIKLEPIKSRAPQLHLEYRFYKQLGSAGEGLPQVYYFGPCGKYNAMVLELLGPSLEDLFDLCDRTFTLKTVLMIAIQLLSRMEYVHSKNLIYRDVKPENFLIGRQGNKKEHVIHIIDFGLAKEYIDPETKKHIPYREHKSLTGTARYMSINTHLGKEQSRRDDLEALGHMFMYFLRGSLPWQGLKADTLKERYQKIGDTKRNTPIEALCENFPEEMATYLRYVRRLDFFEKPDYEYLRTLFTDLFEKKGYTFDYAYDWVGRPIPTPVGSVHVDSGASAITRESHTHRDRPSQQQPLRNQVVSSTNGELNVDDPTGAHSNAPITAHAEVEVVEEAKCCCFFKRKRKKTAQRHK

[6] = target: Dual specificity tyrosine-phosphorylation-regulated kinase 1A (Homo sapiens) (UniProt Q13627); experiment: Inhibition of human DYRK1A at 2 uM by Eurofins kinase assay relative to control
[7] = target: Dual specificity tyrosine-phosphorylation-regulated kinase 1B (Homo sapiens) (UniProt Q9Y463); experiment: Inhibition of human recombinant DYRK1B at 2 uM by Eurofins kinase assay relative to control
Sequence of Dual specificity tyrosine-phosphorylation-regulated kinase 1B (Homo sapiens) (Q9Y463 whole entry, looked up): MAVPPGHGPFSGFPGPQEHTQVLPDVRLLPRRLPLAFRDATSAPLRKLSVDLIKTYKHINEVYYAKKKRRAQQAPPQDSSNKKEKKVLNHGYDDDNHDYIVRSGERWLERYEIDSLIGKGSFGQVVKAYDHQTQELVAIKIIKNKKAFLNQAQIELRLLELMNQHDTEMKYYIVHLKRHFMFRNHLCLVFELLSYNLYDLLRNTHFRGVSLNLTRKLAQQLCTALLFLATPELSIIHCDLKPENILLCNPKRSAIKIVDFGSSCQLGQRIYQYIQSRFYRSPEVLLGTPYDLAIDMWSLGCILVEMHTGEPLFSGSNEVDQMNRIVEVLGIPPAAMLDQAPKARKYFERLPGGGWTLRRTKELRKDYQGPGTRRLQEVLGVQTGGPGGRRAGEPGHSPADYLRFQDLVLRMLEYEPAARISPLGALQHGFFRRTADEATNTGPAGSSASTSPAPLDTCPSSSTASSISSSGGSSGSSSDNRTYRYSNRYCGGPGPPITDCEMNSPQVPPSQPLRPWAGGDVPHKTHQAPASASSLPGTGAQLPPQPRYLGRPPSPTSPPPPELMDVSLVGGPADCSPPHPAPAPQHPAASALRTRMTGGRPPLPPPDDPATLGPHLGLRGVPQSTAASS

[8] = target: Vascular endothelial growth factor receptor 3 (Homo sapiens) (UniProt P35916); experiment: Inhibition of human recombinant FLT4 at 2 uM by Eurofins kinase assay relative to control
[9] = target: Serine/threonine-protein kinase haspin (Homo sapiens) (UniProt Q8TF76); experiment: Inhibition of human recombinant GSG2 at 2 uM by Eurofins kinase assay relative to control
Sequence of Serine/threonine-protein kinase haspin (Homo sapiens) (Q8TF76 whole entry): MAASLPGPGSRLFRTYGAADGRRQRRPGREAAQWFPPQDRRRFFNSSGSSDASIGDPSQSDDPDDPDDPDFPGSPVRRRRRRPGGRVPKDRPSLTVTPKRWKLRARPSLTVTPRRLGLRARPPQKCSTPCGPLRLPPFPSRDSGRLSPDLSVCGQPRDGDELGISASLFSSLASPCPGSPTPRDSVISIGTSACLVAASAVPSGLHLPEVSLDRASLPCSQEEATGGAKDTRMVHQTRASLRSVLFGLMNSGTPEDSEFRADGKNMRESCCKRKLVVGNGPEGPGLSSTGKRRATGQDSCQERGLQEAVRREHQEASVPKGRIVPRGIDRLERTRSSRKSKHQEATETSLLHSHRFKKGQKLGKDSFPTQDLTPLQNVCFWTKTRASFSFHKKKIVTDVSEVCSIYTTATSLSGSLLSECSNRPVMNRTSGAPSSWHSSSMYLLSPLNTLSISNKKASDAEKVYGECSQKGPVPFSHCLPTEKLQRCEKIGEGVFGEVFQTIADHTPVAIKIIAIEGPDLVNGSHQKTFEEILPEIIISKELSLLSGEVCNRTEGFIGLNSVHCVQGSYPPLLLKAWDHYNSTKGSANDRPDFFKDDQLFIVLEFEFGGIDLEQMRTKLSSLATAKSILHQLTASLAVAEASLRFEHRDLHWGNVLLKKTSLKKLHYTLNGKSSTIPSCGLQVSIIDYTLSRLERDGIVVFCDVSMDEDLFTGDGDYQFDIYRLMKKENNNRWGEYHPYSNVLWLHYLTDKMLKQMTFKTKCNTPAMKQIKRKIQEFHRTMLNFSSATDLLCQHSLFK

[10] = target: Homeodomain-interacting protein kinase 2 (Homo sapiens) (UniProt Q9H2X6); experiment: Inhibition of human recombinant HIPK2 at 2 uM by Eurofins kinase assay relative to control
[11] = target: Mitogen-activated protein kinase 1 (Homo sapiens) (UniProt P28482); experiment: Inhibition of human MAPK1 at 2 uM by Eurofins kinase assay relative to control
[12] = target: Hepatocyte growth factor receptor (Homo sapiens) (UniProt P08581); experiment: Inhibition of human MET at 2 uM by Eurofins kinase assay relative to control
Sequence of Hepatocyte growth factor receptor (Homo sapiens) (P08581 whole entry): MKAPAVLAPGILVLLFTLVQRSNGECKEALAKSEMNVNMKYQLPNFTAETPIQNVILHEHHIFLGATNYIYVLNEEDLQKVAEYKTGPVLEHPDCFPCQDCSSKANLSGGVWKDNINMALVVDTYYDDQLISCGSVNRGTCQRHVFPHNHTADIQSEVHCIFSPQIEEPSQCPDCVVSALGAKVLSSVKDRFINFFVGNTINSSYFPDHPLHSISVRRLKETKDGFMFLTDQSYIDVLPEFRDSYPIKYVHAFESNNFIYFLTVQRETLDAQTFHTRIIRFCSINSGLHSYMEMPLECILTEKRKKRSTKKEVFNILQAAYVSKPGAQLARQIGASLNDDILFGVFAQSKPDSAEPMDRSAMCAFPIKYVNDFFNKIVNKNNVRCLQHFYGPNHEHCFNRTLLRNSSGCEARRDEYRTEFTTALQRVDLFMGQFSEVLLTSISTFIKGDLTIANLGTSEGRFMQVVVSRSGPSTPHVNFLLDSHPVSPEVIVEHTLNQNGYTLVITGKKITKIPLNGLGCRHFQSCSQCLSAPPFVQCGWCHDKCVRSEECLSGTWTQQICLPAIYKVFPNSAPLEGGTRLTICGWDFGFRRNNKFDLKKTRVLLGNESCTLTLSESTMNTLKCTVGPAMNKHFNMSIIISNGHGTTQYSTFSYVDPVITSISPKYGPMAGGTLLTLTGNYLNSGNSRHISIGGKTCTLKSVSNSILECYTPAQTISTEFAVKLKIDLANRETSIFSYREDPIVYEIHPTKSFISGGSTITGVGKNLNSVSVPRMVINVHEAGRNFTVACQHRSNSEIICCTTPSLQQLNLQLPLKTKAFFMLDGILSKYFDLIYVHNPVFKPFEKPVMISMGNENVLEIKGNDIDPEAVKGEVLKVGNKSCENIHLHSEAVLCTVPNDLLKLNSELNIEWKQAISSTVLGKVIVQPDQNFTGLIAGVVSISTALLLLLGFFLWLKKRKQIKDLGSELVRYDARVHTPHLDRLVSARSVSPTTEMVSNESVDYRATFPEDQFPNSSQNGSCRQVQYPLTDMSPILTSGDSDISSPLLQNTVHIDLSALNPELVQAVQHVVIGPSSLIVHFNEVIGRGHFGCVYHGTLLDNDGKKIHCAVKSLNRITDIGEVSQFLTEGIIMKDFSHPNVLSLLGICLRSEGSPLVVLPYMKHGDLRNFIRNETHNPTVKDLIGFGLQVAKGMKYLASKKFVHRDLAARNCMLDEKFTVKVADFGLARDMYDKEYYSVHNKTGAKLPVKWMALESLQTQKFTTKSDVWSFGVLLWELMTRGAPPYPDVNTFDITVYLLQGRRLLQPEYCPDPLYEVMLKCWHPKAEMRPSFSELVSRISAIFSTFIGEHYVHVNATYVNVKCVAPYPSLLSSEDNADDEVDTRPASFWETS

[13] = target: cAMP-dependent protein kinase catalytic subunit alpha (Homo sapiens) (UniProt P17612); experiment: Inhibition of human recombinant PRKACA at 2 uM by Eurofins kinase assay relative to control
[14] = target: Serine/threonine-protein kinase D1 (Homo sapiens) (UniProt Q15139); experiment: Inhibition of human recombinant PRKD1 at 2 uM by Eurofins kinase assay relative to control
Sequence of Serine/threonine-protein kinase D1 (Homo sapiens) (Q15139 whole entry): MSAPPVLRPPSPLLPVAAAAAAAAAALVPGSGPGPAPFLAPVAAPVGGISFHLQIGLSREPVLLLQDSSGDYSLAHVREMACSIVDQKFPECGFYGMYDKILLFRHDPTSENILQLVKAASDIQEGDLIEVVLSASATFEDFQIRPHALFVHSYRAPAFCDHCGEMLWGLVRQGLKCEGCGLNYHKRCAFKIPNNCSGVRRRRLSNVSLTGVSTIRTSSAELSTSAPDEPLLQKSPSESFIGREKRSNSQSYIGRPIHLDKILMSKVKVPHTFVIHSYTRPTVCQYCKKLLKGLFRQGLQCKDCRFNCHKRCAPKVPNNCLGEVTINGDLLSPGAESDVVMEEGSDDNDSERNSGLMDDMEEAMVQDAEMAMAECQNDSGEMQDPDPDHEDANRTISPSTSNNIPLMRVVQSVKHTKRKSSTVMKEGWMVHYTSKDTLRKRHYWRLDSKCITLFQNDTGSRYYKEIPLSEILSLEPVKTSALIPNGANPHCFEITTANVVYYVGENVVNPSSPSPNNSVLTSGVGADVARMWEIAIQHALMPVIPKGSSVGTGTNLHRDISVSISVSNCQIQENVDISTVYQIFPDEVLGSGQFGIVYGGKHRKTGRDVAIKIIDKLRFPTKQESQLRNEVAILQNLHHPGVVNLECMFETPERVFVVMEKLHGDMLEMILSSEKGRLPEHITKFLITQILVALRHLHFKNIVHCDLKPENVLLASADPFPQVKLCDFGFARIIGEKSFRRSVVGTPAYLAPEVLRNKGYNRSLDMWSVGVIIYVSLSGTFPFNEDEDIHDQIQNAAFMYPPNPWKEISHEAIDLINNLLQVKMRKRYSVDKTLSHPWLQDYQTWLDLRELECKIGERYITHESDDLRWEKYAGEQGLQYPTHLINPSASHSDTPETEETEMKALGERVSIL

[15] = Upregulation of PARP cleavage in human U-937 cells by measuring signal 1 at 5 uM measured after 48 hrs by immunoblot analysis; type: functional
Procedure, shortened: (§1)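 U937 cells exposed to compound or DMSO for 48 h, then lysed in Laemmli buffer. Lysates were run on 8–16% gradient SDS-PAGE, semi-dry blotted to PVDF and probed for PARP. Detection used IR-fluorescent secondary antibodies. The cleaved/uncleaved PARP signal ratio was obtained by densitometry. Results are representative of two independent experiments.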

[16] = Upregulation of PARP cleavage in human U-937 cells by measuring signal 1 at 10 uM measured after 48 hrs by immunoblot analysis; type: functional; procedure, shortened: as §1
[17] = Upregulation of PARP cleavage in human U-937 cells by measuring signal 2 at 5 uM measured after 48 hrs by immunoblot analysis; type: functional
Procedure, shortened: (§2)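 U937 lymphoma cells grown in RPMI with 2 mM L-glutamine, 1 % pen/strep and 10 % FCS; exposed to compound or DMSO solvent control for 48 h. Total cellular proteins harvested and immunoblotted with an antibody against phosphorylated CK2-substrate motifs and for PARP. Read-out is the densitometric ratio of cleaved to uncleaved PARP signal. Representative of two independent experiments.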

[18] = Upregulation of PARP cleavage in human U-937 cells by measuring signal 2 at 30 uM measured after 48 hrs by immunoblot analysis; type: functional; procedure, shortened: as §2
[19] = target: Signal transducer and activator of transcription 3 (Homo sapiens) (UniProt P40763); experiment: Inhibition of STAT3 phosphorylation in human 786-O cells at 6 uM measured after 48 hrs by immunoblot analysis relative to control
Sequence of Signal transducer and activator of transcription 3 (Homo sapiens) (P40763 whole entry): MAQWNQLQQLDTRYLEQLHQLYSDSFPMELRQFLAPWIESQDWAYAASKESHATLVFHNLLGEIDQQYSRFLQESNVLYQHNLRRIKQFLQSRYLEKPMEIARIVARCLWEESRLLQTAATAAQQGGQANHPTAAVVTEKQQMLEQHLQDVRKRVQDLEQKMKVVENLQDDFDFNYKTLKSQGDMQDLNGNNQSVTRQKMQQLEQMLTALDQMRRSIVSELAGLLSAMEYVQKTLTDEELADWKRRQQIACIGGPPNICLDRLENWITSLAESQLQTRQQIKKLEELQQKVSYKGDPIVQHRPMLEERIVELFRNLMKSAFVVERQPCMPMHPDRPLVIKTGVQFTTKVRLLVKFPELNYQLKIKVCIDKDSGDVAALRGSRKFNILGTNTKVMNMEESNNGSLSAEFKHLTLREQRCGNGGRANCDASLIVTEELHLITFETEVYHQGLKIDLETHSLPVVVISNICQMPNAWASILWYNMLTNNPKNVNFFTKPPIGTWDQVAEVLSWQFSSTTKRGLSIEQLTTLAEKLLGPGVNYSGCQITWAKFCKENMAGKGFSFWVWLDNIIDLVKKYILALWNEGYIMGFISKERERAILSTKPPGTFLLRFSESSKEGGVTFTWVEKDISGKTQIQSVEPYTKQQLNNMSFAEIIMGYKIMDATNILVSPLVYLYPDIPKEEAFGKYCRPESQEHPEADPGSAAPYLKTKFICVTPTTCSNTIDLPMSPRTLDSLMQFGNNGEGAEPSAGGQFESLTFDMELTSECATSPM

[20] = target: Signal transducer and activator of transcription 3 (Homo sapiens) (UniProt P40763); experiment: Inhibition of STAT3 phosphorylation in human 786-O cells at 8 uM measured after 48 hrs by immunoblot analysis relative to control
[21] = target: T1, Hsp90 co-chaperone Cdc37 (Homo sapiens) (UniProt Q16543); experiment: Inhibition of CDC37 phosphorylation in human 786-O cells at 6 uM measured after 48 hrs by immunoblot analysis relative to control
T1 sequence (whole entry): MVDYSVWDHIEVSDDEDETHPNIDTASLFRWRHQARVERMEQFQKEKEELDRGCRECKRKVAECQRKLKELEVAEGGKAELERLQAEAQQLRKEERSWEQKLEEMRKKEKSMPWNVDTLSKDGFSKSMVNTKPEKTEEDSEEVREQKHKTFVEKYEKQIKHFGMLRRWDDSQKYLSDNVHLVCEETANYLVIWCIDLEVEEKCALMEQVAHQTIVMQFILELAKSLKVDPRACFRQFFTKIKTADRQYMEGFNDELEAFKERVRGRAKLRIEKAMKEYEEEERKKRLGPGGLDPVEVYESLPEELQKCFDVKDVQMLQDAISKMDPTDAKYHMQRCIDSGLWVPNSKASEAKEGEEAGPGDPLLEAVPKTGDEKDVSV

[22] = target: Signal transducer and activator of transcription 3 (Homo sapiens) (UniProt P40763); experiment: Inhibition of STAT3 phosphorylation in human 786-O cells at 10 uM measured after 48 hrs by immunoblot analysis relative to control

In the case of `Clc1ccc(N2CCN(c3ncnc4sc5c(c34)CCNC5)CC2)cc1.O=C(O)C(F)(F)F`, the GI50 (786-0 [1]) is reported as 7.3 µM, the GI50 [2] is reported as 30 µM and the Activity (786-0 [3]) is reported as “Dose-dependent-effect”. The inhibition (Homo sapiens) was 4%, the inhibition [4] was 11% and the inhibition [5] was 21%. The inhibition [6] was 4%, the inhibition [7] was 2% and the inhibition [8] was 5%. The inhibition [9] was 5%, the inhibition [10] was 15% and the inhibition [11] was 2%. For the same compound, the inhibition [12] was 2%, the inhibition [13] was 6% and the inhibition [14] was 10%. It also gave an Activity [15] of 72%, an Activity [16] of 89% and an Activity [17] of 17%. It also gave an Activity [18] of 95%, an inhibition [19] of 64% and an inhibition [20] of 80%. For the same compound, the inhibition [21] was 0% and the inhibition [22] was 97%.
